Screens as filed in PubChem BioAssay.
The entries come from a sample that favours hits as a whole.
MDM2 E3 inh: inhibitors of human Mdm2 E3 ubiquitin ligase; Q00987; signal enhancement, % at 5 µM; cell-based MDM2 ubiquitination luciferase reporter, 2 h; 0 = plate control, 100 = twice control, blank-subtracted; actives 0.11% (n = 210,000);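 active means signal enhancement of 30% or more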;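 further: luminescence tracks abundance of the self-degrading MDM2-luciferase fusion protein; higher signal means inhibition of MDM2 E3 ligase activity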
Target sequence (Q00987 whole entry, looked up, the tested form may be a part): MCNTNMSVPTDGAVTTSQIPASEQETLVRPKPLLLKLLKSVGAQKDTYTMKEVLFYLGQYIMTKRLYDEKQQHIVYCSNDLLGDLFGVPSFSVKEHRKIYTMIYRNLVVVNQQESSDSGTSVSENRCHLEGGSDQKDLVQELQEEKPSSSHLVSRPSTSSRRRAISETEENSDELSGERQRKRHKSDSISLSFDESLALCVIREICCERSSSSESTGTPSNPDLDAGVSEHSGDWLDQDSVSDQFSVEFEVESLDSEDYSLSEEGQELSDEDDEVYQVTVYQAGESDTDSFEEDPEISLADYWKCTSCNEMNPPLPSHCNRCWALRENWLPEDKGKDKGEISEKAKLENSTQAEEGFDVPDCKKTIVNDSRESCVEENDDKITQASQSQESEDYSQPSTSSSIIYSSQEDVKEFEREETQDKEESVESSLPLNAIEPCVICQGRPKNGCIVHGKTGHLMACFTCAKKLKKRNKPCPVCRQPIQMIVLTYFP
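Assay system: stable mammalian line carrying autodegrading MDM2–luciferase fusion reporter; amount: 2000 cells seeded into each well; buffer or medium: DMEM; benchmarks: plate control and blank wells; signal: luciferase luminescence; timing: 2 h compound exposure at 37 °C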
S1P4 antag: blocks the human S1P4 receptor. inhibition, % at 4.98 µM. actives 0.26% (n = 220,000). AID 1510. O95977. S1P4-expressing cells, antagonist mode, reporter read-out; in the data active means inhibition above about 29%;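 further: 0% = wells stimulated with agonist and 100% = vehicle wells without agonist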
L major viab: inhibitors of Leishmania major promastigote growth. Leishmania major promastigotes, resazurin fluorescence viability. inhibition, % at 10 µM. actives 9% (n = 200,000). AID 1063; in the data active means inhibition above about 50%;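 further: promastigotes grown with compound for 44 hours at 28 °C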
S1P3 antagonist: blocks the human S1P3 receptor. actives 0.27% (n = 170,000). inhibition, % at 4.98 µM. CHO S1P3 NFAT-BLA reporter, FRET fluorescence, antagonist mode;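 active means inhibition above the plate cutoff, the mean inhibition of test wells on that plate plus 3 SD, cut at about 28% in these data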;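 further: cells challenged with S1P at its EC80 of 0.8 µM; blue over green emission ratio from cleaved BLA substrate after 4 h stimulation; 0% = S1P-stimulated wells and 100% = unstimulated DMSO-only wells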
S1P4 agonist: agonists of human S1P4 receptor; O95977; S1P4-expressing cell line, agonist reporter assay; activation, % at 4.98 µM; actives 0.35% (n = 220,000); AID 1509; in the data active means activation above about 11%;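 further: 0% = DMSO vehicle and 100% = reference agonist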
Starred values were filed as active, the others as inactive; / = not tested or not shown.

SMILES	MDM2 E3 inh	S1P4 antag	L major viab	S1P3 antagonist	S1P4 agonist
CCOC(=O)c1ccc(NC(=S)N(CCCN2CCCCCC2)Cc2ccco2)cc1	18	-7	100*	-7	0
COc1ccc(Nc2nc(N3CCCCC3)c3ccccc3n2)cc1	0	-5	100*	/	-1
CCOc1ccc(OCC(O)CNC2CCN(Cc3ccccc3)CC2)cc1 (stereo unspecified)	-17	-17	27	5	2
COC(=O)c1cc(COC(=O)c2nc3nccc(C)n3n2)oc1C	1	-13	-10	3	1
O=C(NC1CCCCC1)c1ccc(S(=O)(=O)c2ccccc2Cl)c([N+](=O)[O-])c1	3	-6	3	-10	1
CCOc1ccc(S(=O)(=O)N/N=C(\C)C2CCCCC2)cc1	0	-11	55*	-12	0
Cc1ccccc1NS(=O)(=O)c1cc(C(=O)Nc2cccc([N+](=O)[O-])c2)ccc1C	-1	5	72*	-1	0
Cc1cc(N2C(=O)C3C4CC(c5ccccc5)C(C4)C3C2=O)no1 (stereo unspecified)	-5	20	-7	-17	-1
CN1C(=O)/C(=C/c2ccccc2OCc2ccccc2F)NC1=S	-14	-8	62*	/	1
Cc1onc(-c2ccc(Cl)cc2Cl)c1-c1csc(N/N=C/c2ccccc2Cl)n1	-11	20	/	7	0
CCOC(=O)c1c(C)n(C)c2ccc(O)c(CN3CCN(C)CC3)c12	2	-4	-3	-14	1
COc1ccc(-c2c(C)[nH]n3c(=O)c(Cc4ccccc4)c(C)nc23)cc1	4	7	81*	9	-1
Cc1c(C(=O)O)oc2ccc(S(=O)(=O)NC3CCCCCCC3)cc12	-13	5	-9	-10	5
Cc1ccc(-c2cc(C(F)F)n3ncc(C(=O)N4CCN5CCCC5C4)c3n2)cc1 (stereo unspecified)	9	-48	55*	-2	0
COc1ccc2[nH]c(=O)c(CN(Cc3cccs3)C(=S)Nc3ccccc3)cc2c1	-13	-12	98*	7	0
Cc1cccc(NC(=S)N(C)Cc2cn(C)c3ccccc23)c1	-5	-12	69*	8	0
O=C(CSc1nnc(CNC(=O)c2ccccc2F)o1)c1ccccc1	2	-4	0	/	-3
COc1ccc(C2C(C#N)=C(SC)NC3=C2C(=O)CC(C)(C)C3)cc1 (stereo unspecified)	-15	-19	0	/	0
CCCCOC(=O)Nc1cccc(Cl)c1C	5	-16	-6	/	-5
Cc1ccc(S(=O)(=O)N(c2nc(N(C)C)nc(N(C)C)n2)n2cnnc2)cc1	-7	-9	-6	/	0
COc1ccc(CC(C)N2CCN(c3ccccc3)CC2)cc1OC (stereo unspecified)	-16	-12	78*	/	-1
CSc1cccc(NC(=S)N(CCCN2CCCC(C)C2)Cc2cccs2)c1 (stereo unspecified)	-16	21	99*	7	-2
CC1(C)CC(=O)C2=C(C1)OC(N)=C(C#N)C2C1CC=CCC1 (stereo unspecified)	-11	-12	3	-1	1
O=C(Nc1nnc(-c2ccccc2Cl)o1)c1ccc(S(=O)(=O)N2CCCCCC2)cc1	2	15	99*	-3	-2
Nc1nccc(-c2ccc(-n3cnc4ccccc43)cc2)n1	-23	-5	7	5	4
SMILES	MDM2 E3 inh	S1P4 antag	L major viab	S1P3 antagonist	S1P4 agonist
COc1cc(/C=C(/NC(C)=O)C(=O)O)cc(Cl)c1OCc1ccc(Br)cc1	1	-23	/	-8	0
O=C(Nc1nnc(-c2ccc(F)cc2)o1)c1cc(Cl)sc1Cl	-10	-4	62*	-3	1
CCOc1ccc(C(CC(=O)O)NC(=O)C23CC4CC(CC(C4)C2)C3)cc1 (stereo unspecified)	-18	-7	-7	/	0
COc1cc(CO)ccc1OCc1nnnn1-c1ccc(C)cc1	-15	-11	1	3	2
Cc1cccc(NC(=O)NC(C)CCc2ccccc2)c1 (stereo unspecified)	-21	-3	5	3	0
CCc1ccc(C2=NN(CCC(=O)NC(C)CCc3ccccc3)C(=O)CC2)cc1 (stereo unspecified)	1	4	95*	-10	-1
COc1ccccc1N1CCN(Cc2ccc(O)c3ncccc23)CC1	-7	-11	101*	/	0
CC(C)(C)c1ccc(CN(Cc2ccccc2)C(c2ccccn2)c2nnnn2C(C)(C)C)cc1 (stereo unspecified)	-30	0	77*	/	1
Cc1csc(NC(=O)c2cc3c(s2)CCCC3)n1	-21	-9	96*	/	1
CC(=O)N(C)c1ccc(C(O)(C(F)(F)F)C(F)(F)F)cc1	-9	6	99*	-6	0
CCCC(=O)OC1CCS(=O)(=O)c2sccc21 (stereo unspecified)	-6	3	-1	-19	0
COC(=O)/C(=N/Nc1ccccc1OC)N1CCCc2ccccc21	-13	14	/	-10	-1
COc1ccc2cc(CN(Cc3ccco3)Cc3nnnn3C3CCCCC3)c(=O)[nH]c2c1	-14	-26	96*	3	-1
O=C(CCc1ccccc1)NNC(=O)c1ccccc1C(=O)O	-6	-15	60*	-4	-1
Cc1ccc(NC(=S)N/N=C/c2c(C)nn(-c3ccccc3)c2N2CCCC2)cc1	-31	-1	10	-2	0
CCc1ccc2c(c1)C1(NN=C(c3cccc4ccccc34)S1)C(=O)N2 (stereo unspecified)	13	0	99*	/	-1
Cc1cc(C)c2nc(NNC(=O)c3ccc(S(=O)(=O)N4CCCCC4)cc3)sc2c1	/	-4	89*	-4	0
CCCn1c(SCC(=O)NCc2ccc(Cl)cc2)n[nH]c1=O	-4	-18	-10	0	-1
CCOC(=O)N1CCN(C(=O)CSCc2ccc(Br)cc2)CC1	-8	-22	-9	6	4
Cc1nc(N/N=C/c2ccc(O)cc2)c2cnn(-c3ccccc3)c2n1	-17	-4	67*	-8	1
COc1ccc(/C=C2\C(=O)N(Cc3ccc(F)cc3)CC(=O)N2Cc2ccccc2)cc1	-6	-14	95*	/	0
CC12CCC(C(=O)Nc3nc4ccccc4s3)(OC1=O)C2(C)C (stereo unspecified)	-13	-7	4	-15	1
CC(C)COC(=O)/C(C#N)=C/c1c[nH]c2ccccc12	-9	-14	-5	-5	-1
Cc1cc(C)nc(-n2nc(C)cc2NC(=O)CN2CCCC(C)C2)n1 (stereo unspecified)	-3	1	15	5	0
Cc1cc([N+](=O)[O-])nn1CCCC(=O)NC(C)c1ccccc1 (stereo unspecified)	-1	-20	51*	-6	1
COc1cc(OC)c(NS(=O)(=O)c2cccc(C(=O)OCC(=O)NCC3CCCO3)c2)cc1Cl (stereo unspecified)	-7	-9	80*	-11	1
